From ChEMBL document CHEMBL1124962, “Synthesis and structure-affinity of a series of 7 alpha-undecylestradiol derivatives: a potential vector for therapy and imaging of estrogen-receptor-positive cancers” (J Med Chem, 1990)

What was measured:
[1] = target: T1, Estrogen receptor (Bos taurus) (UniProt Q9XSB5+P49884); test: Ratio of displacement of 17-beta-[3H]-estradiol from calf uterine estrogen receptor compared to 17-beta-estradiol after 12 hr incubation; type: protein assay
Method in brief: (§1)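 Calf uterine cytosol (105000g, 60 min, 4 °C spin of homogenate in 5 mM sodium phosphate pH 7.5, 10 mM monothioglycerol, 10% glycerol; 0.68 mg protein in final mix) incubated at 4 °C without DMF with 10⁻⁹ M 17β-[³H]estradiol and nine competitor concentrations (3 × 10⁻¹²–10⁻⁶ M), triplicates. Dextran-coated charcoal separation, supernatant counted. RBA = IC50 ratio of estradiol to competitor ×100, mean of ≥3 experiments.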

[2] = target: T1, Estrogen receptor (Bos taurus); test: Ratio of displacement of 17-beta-[3H]-estradiol from calf uterine estrogen receptor compared to 17-beta-estradiol after 20 hr incubation; type: protein assay; method in brief: as §1

SMILES	relative binding affinity (RBA) [1]	relative binding affinity (RBA) [2]
C[C@]12CC[C@@H]3c4ccc(O)cc4C[C@@H](CCCCCCCCCCCCl)[C@H]3[C@@H]1CC[C@@H]2O	0.7	0.7
C[C@]12CC[C@@H]3c4ccc(O)cc4C[C@@H](CCCCCCCCCCCI)[C@H]3[C@@H]1CC[C@@H]2O	0.04	0.1
C[C@]12CC[C@@H]3c4ccc(O)cc4CC[C@H]3[C@@H]1C[C@@H](I)[C@@H]2O	22.1	27.1
C[C@]12CC[C@@H]3c4ccc(O)cc4C[C@@H](CCCCCCCCCCCF)[C@H]3[C@@H]1CC[C@@H]2O	1.3	1.5
C[C@]12CC[C@@H]3c4ccc(O)cc4C[C@@H](CCCCCCCCCCCOc4ccc(I)cc4)[C@H]3[C@@H]1CC[C@@H]2O	0.1	0.09
C=CCCCCCCCCC[C@@H]1Cc2cc(O)ccc2[C@H]2CC[C@]3(C)[C@@H](O)CC[C@H]3[C@H]12	0.09	0.09
C[C@]12CC[C@@H]3c4ccc(O)cc4C[C@@H](CCCCCCCCCCCBr)[C@H]3[C@@H]1CC[C@@H]2O	0.05	0.2
C[C@]12CC[C@@H]3c4ccc(O)cc4C[C@@H](CCCCCCCCCCCOc4ccccc4)[C@H]3[C@@H]1CC[C@@H]2O	0.1	0.1
C[C@]12CC[C@@H]3c4ccc(O)cc4C[C@@H](CCCCCCCCCCCO)[C@H]3[C@@H]1CC[C@@H]2O	2.9	2
